Reference: ChEMBL document CHEMBL3124924, “Bifunctional ethyl 2-amino-4-methylthiazole-5-carboxylate derivatives: synthesis and in vitro biological evaluation as antimicrobial and anticancer agents” (2014)
Values after ≈ are worked out from the molar mass of the structure shown. Active and inactive are the calls of the source. No cut-off for these calls is given here.

Experiments:
HT-29 = assay: Cytotoxicity against human HT-29 cells assessed as growth inhibition at 10 uM after 48 hrs by SRB assay; assay type: functional; conditions: HT-29, 48 h, read-out: GI
How it was run: (§1)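 NCI-60 one-dose primary screen run by the NCI Drug Evaluation Branch across the full 60-line panel. Single high-dose treatment with 48 h continuous drug exposure. Cell growth estimated by sulforhodamine B protein staining. Results given as percent growth of treated cells and expressed as percentage growth inhibition.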

SN12C = assay: Cytotoxicity against human SN12C cells assessed as growth inhibition at 10 uM after 48 hrs by SRB assay; assay type: functional; conditions: read-out: GI; how it was run: as §1
SK-MEL-2 = assay: Cytotoxicity against human SK-MEL-2 cells assessed as growth inhibition at 10 uM after 48 hrs by SRB assay; assay type: functional; conditions: SK-MEL-2, 48 h, read-out: GI; how it was run: as §1
Staphylococcus aureus [1] = assay: Antibacterial activity against Staphylococcus aureus ATCC 6538 assessed as growth inhibition after 48 hrs by two-fold serial dilution assay; assay type: functional; conditions: ATCC 6538, 48 h
How it was run: (§2)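 Twofold serial broth dilution run on compounds giving inhibition zones of 13 mm or more. Organisms pre-grown in suitable broth at 37 °C, 24 h for bacteria and 48 h for fungi. Dilution series 200, 100, 50, 25, 12.5, 6.25. Each 5 mL tube inoculated with 0.1 mL and incubated 37 °C for 48 h. Tubes scored for presence or absence of growth.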

RPMI-8226 = assay: Cytotoxicity against human RPMI8226 cells assessed as growth inhibition at 10 uM after 48 hrs by SRB assay; assay type: functional; conditions: RPMI-8226, 48 h, read-out: GI; how it was run: as §1
IGROV-1 = assay: Cytotoxicity against human IGROV1 cells assessed as growth inhibition at 10 uM after 48 hrs by SRB assay; assay type: functional; conditions: IGROV-1, 48 h, read-out: GI; how it was run: as §1
NCI-H522 = assay: Cytotoxicity against human NCI-H522 cells assessed as growth inhibition at 10 uM after 48 hrs by SRB assay; assay type: functional; conditions: NCI-H522, 48 h, read-out: GI; how it was run: as §1
LOX IMVI = assay: Cytotoxicity against human LOXIMVI cells assessed as growth inhibition at 10 uM after 48 hrs by SRB assay; assay type: functional; conditions: read-out: GI; how it was run: as §1
CCRF-CEM = assay: Cytotoxicity against human CCRF-CEM cells assessed as growth inhibition at 10 uM after 48 hrs by SRB assay; assay type: functional; conditions: read-out: GI; how it was run: as §1
Pseudomonas aeruginosa [2] = assay: Antibacterial activity against Pseudomonas aeruginosa ATCC 27853 assessed as growth inhibition at 1 mg/mL after 24 hrs by agar-cup diffusion method; assay type: functional; conditions: ATCC 27853, 24 h, read-out: DIZ
How it was run: (§3)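 Agar-cup diffusion: 1 mL of 6 h broth culture seeded per 100 mL molten sterile agar at 45 °C and poured into plates. 8 mm cups cut, each filled with 0.1 mL of 1 mg/mL test solution. Incubated 37 °C for 24 h, 48 h for C. albicans. DMSO control per organism. Inhibition zone diameter in mm, mean of three measurements.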

Staphylococcus aureus [3] = assay: Antibacterial activity against Staphylococcus aureus ATCC 6538 assessed as growth inhibition at 1 mg/mL after 24 hrs by agar-cup diffusion method; assay type: functional; conditions: ATCC 6538, 24 h, read-out: DIZ; how it was run: as §3
U-251 = assay: Cytotoxicity against human U251 cells assessed as growth inhibition at 10 uM after 48 hrs by SRB assay; assay type: functional; conditions: U-251, 48 h, read-out: GI; how it was run: as §1
UACC-62 = assay: Cytotoxicity against human UACC62 cells assessed as growth inhibition at 10 uM after 48 hrs by SRB assay; assay type: functional; conditions: UACC-62, 48 h, read-out: GI; how it was run: as §1
MDA-MB-468 = assay: Cytotoxicity against human MDA-MB-468 cells assessed as growth inhibition at 10 uM after 48 hrs by SRB assay; assay type: functional; conditions: MDA-MB-468, 48 h, read-out: GI; how it was run: as §1
SR = assay: Cytotoxicity against human SR cells assessed as growth inhibition at 10 uM after 48 hrs by SRB assay; assay type: functional; conditions: read-out: GI; how it was run: as §1
Pseudomonas aeruginosa [4] = assay: Antibacterial activity against Pseudomonas aeruginosa ATCC 27853 assessed as growth inhibition after 48 hrs by two-fold serial dilution assay; assay type: functional; conditions: ATCC 27853, 48 h; how it was run: as §2
Staphylococcus aureus [5] = assay: Bactericidal activity against Staphylococcus aureus ATCC 6538 after 18 hrs; assay type: functional; conditions: ATCC 6538, 18 h
How it was run: (§4)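 Continuation of the broth-dilution MIC test. A loopful from each tube without visible growth spread on a quarter of a Mueller-Hinton agar plate and incubated 18 h. Lowest concentration giving no growth on subculture taken as the MBC.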

Bacillus spizizenii [6] = assay: Bactericidal activity against Bacillus subtilis ATCC 6633 after 18 hrs; assay type: functional; conditions: ATCC 6633, 18 h; how it was run: as §4
HCC 2998 = assay: Cytotoxicity against human HCC2998 cells assessed as growth inhibition at 10 uM after 48 hrs by SRB assay; assay type: functional; conditions: HCC 2998, 48 h, read-out: GI; how it was run: as §1
SW-620 = assay: Cytotoxicity against human SW620 cells assessed as growth inhibition at 10 uM after 48 hrs by SRB assay; assay type: functional; conditions: SW-620, 48 h, read-out: GI; how it was run: as §1
Aspergillus niger = assay: Antifungal activity against Aspergillus niger assessed as growth inhibition at 1 mg/mL after 24 hrs by agar-cup diffusion method; assay type: functional, organism-based; how it was run: as §3
HCT-116 = assay: Cytotoxicity against human HCT116 cells assessed as growth inhibition at 10 uM after 48 hrs by SRB assay; assay type: functional; conditions: HCT-116, 48 h, read-out: GI; how it was run: as §1
Bacillus spizizenii [7] = assay: Antibacterial activity against Bacillus subtilis ATCC 6633 assessed as growth inhibition after 48 hrs by two-fold serial dilution assay; assay type: functional; conditions: ATCC 6633, 48 h; how it was run: as §2
Candida albicans = assay: Antifungal activity against Candida albicans ATCC 10231 assessed as growth inhibition at 1 mg/mL after 48 hrs by agar-cup diffusion method; assay type: functional; conditions: ATCC 10231, 48 h, read-out: DIZ; how it was run: as §3
HCT-15 = assay: Cytotoxicity against human HCT15 cells assessed as growth inhibition at 10 uM after 48 hrs by SRB assay; assay type: functional; conditions: HCT-15, 48 h, read-out: GI; how it was run: as §1
K562 = assay: Cytotoxicity against human K562 cells assessed as growth inhibition at 10 uM after 48 hrs by SRB assay; assay type: functional; conditions: K562, 48 h, read-out: GI; how it was run: as §1
NCI-H226 = assay: Cytotoxicity against human NCI-H226 cells assessed as growth inhibition at 10 uM after 48 hrs by SRB assay; assay type: functional; conditions: NCI-H226, 48 h, read-out: GI; how it was run: as §1
Escherichia coli [8] = assay: Antibacterial activity against Escherichia coli ATCC 25922 assessed as growth inhibition at 1 mg/mL after 24 hrs by agar-cup diffusion method; assay type: functional; conditions: ATCC 25922, 24 h, read-out: DIZ; how it was run: as §3
PC-3 = assay: Cytotoxicity against human PC3 cells assessed as growth inhibition at 10 uM after 48 hrs by SRB assay; assay type: functional; conditions: PC-3, 48 h, read-out: GI; how it was run: as §1
Escherichia coli [9] = assay: Bactericidal activity against Escherichia coli ATCC 25922 after 18 hrs; assay type: functional; conditions: ATCC 25922, 18 h; how it was run: as §4
T47D = assay: Cytotoxicity against human T47D cells assessed as growth inhibition at 10 uM after 48 hrs by SRB assay; assay type: functional; conditions: read-out: GI; how it was run: as §1
SF-268 = assay: Cytotoxicity against human SF268 cells assessed as growth inhibition at 10 uM after 48 hrs by SRB assay; assay type: functional; conditions: SF-268, 48 h, read-out: GI; how it was run: as §1

Compound	inhibition of growth at 10 µM (HT-29) [%]	inhibition of growth at 10 µM (SN12C) [%]	inhibition of growth at 10 µM (SK-MEL-2) [%]	MIC (Staphylococcus aureus [1]) [µg/mL]	inhibition of growth at 10 µM (RPMI-8226) [%]	inhibition of growth at 10 µM (IGROV-1) [%]	inhibition of growth at 10 µM (NCI-H522) [%]	inhibition of growth at 10 µM (LOX IMVI) [%]	inhibition of growth at 10 µM (CCRF-CEM) [%]	zone of inhibition at 1000 µg/mL (Pseudomonas aeruginosa [2]) [mm]	zone of inhibition at 1000 µg/mL (Staphylococcus aureus [3]) [mm]	inhibition of growth at 10 µM (U-251) [%]	inhibition of growth at 10 µM (UACC-62) [%]	inhibition of growth at 10 µM (MDA-MB-468) [%]	inhibition of growth at 10 µM (SR) [%]	MIC (Pseudomonas aeruginosa [4]) [µg/mL]	MBC (Staphylococcus aureus [5]) [µg/mL]	MBC (Bacillus spizizenii [6]) [µg/mL]	inhibition of growth at 10 µM (HCC 2998) [%]	inhibition of growth at 10 µM (SW-620) [%]	other results
CCOC(=O)c1sc(NC(=O)Nc2ccccc2)nc1C	24.1	4.19	77.6	25 (≈ 81.9 µM)	22.8	72.9	2.64	4.13	22	> 13	> 13	9.58	20	18.4	14.3	50 (≈ 164 µM)	25 (≈ 81.9 µM)	50 (≈ 164 µM)	27.4	2.85	growth inhibition (GI) (Aspergillus niger): inactive; inhibition of growth at 10 µM (HCT-116): 16.3%; MIC (Bacillus spizizenii [7]): 50 µg/mL (≈ 164 µM); zone of inhibition at 1000 µg/mL (Candida albicans): > 13 mm; inhibition of growth at 10 µM (HCT-15): < 10%; inhibition of growth at 10 µM (K562): 39%; inhibition of growth at 10 µM (NCI-H226): 11.3%; zone of inhibition at 1000 µg/mL (Escherichia coli [8]): > 13 mm; inhibition of growth at 10 µM (PC-3): 4.18%; MBC (Escherichia coli [9]): 25 µg/mL (≈ 81.9 µM); inhibition of growth at 10 µM (T47D): 12.6%; inhibition of growth at 10 µM (SF-268): 4.88%
CCOC(=O)c1sc(NS(=O)(=O)c2ccccc2)nc1C	< 10	< 10	97.5	25 (≈ 76.6 µM)	< 10	93.1	< 10	< 10	< 10	> 13	> 13	< 10	< 10	< 10	< 10	100 (≈ 306 µM)	25 (≈ 76.6 µM)	100 (≈ 306 µM)	72.5	< 10	growth inhibition (GI) (Aspergillus niger): inactive; inhibition of growth at 10 µM (HCT-116): 43.1%; MIC (Bacillus spizizenii [7]): 100 µg/mL (≈ 306 µM); zone of inhibition at 1000 µg/mL (Candida albicans): > 13 mm; inhibition of growth at 10 µM (HCT-15): < 10%; inhibition of growth at 10 µM (K562): < 10%; inhibition of growth at 10 µM (NCI-H226): < 10%; zone of inhibition at 1000 µg/mL (Escherichia coli [8]): > 13 mm; inhibition of growth at 10 µM (PC-3): < 10%; MBC (Escherichia coli [9]): 50 µg/mL (≈ 153 µM); inhibition of growth at 10 µM (T47D): < 10%; inhibition of growth at 10 µM (SF-268): < 10%
